In ChEMBL document CHEMBL3425484, “Novel N-benzenesulfonyl sophocarpinol derivatives as coxsackie B virus inhibitors” (ACS Med Chem Lett, 2015):

Columns and labels:
Coxsackievirus [1] = test: Antiviral activity against Coxsackievirus B3 infected in african green monkey Vero cells assessed as reduction in viral-induced cytopathic effect; assay type: functional, organism-based
In short: (§1)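 Vero (African green monkey kidney) cells were infected with the CVB subtype and scored by viral cytopathogenic effect (CPE) reduction, with ribavirin as the positive control. IC50 is the concentration that inhibits CVB growth by 50%.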

[2] = Selectivity index, ratio of TC50 for african green monkey Vero cells to IC50 for Coxsackievirus B3 infected in african green monkey Vero cells; assay type: toxicity, cell-based; settings: read-out: Selectivity Index
In short: (§2)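 SI is calculated as TC50 (50% inhibition of Vero cell growth) divided by IC50 (50% inhibition of the respective CVB subtype's growth, from the CPE assay in Vero cells, ribavirin as positive control).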

[3] = Cytotoxicity against african green monkey Vero cells assessed as inhibition of cell growth after 24 hrs by CPE assay; assay type: cell-based; settings: chlorocebus sabaeus, read-out: TC50
Coxsackievirus [4] = test: Antiviral activity against Coxsackievirus B5 infected in african green monkey Vero cells assessed as reduction in viral-induced cytopathic effect; assay type: functional, organism-based; in short: as §1
Coxsackievirus [5] = test: Antiviral activity against Coxsackievirus B1 infected in african green monkey Vero cells assessed as reduction in viral-induced cytopathic effect; assay type: functional, organism-based; in short: as §1
Coxsackievirus [6] = test: Antiviral activity against Coxsackievirus B6 infected in african green monkey Vero cells assessed as reduction in viral-induced cytopathic effect; assay type: functional, organism-based; in short: as §1
Coxsackievirus [7] = test: Antiviral activity against Coxsackievirus B2 infected in african green monkey Vero cells assessed as reduction in viral-induced cytopathic effect; assay type: functional, organism-based; in short: as §1
[8] = Selectivity index, ratio of TC50 for african green monkey Vero cells to IC50 for Coxsackievirus B2 infected in african green monkey Vero cells; assay type: toxicity, cell-based; settings: read-out: Selectivity Index; in short: as §2
[9] = Selectivity index, ratio of TC50 for african green monkey Vero cells to IC50 for Coxsackievirus B6 infected in african green monkey Vero cells; assay type: toxicity, cell-based; settings: read-out: Selectivity Index; in short: as §2
[10] = Selectivity index, ratio of TC50 for african green monkey Vero cells to IC50 for Coxsackievirus B1 infected in african green monkey Vero cells; assay type: toxicity, cell-based; settings: read-out: Selectivity Index; in short: as §2

Structure (SMILES) | IC50 (Coxsackievirus [1]) [µM] | selectivity ratio [2] | CC50 at 24 h [3] [µM] | other results
COC(=O)C/C=C\[C@@H]1[C@H]2CCCN3CCC[C@@H](CN1S(=O)(=O)c1ccc(C(F)(F)F)cc1)[C@@H]23 | 8.17 | 6.7 | 54.7 | 
N#Cc1cccc(S(=O)(=O)N2C[C@@H]3CCCN4CCC[C@@H]([C@H]34)[C@H]2/C=C\CCO)c1 | 5.47 | 27 | 148 | 
O=C(O)C/C=C\[C@@H]1[C@H]2CCCN3CCC[C@@H](CN1S(=O)(=O)c1ccc([N+](=O)[O-])cc1)[C@@H]23 | 49.8 | 6.2 | 309 | 
O=[N+]([O-])c1ccccc1S(=O)(=O)N1C[C@@H]2CCCN3CCC[C@@H]([C@H]23)[C@H]1CCCCO | 35.7 | 6.8 | 244 | 
O=C(O)C/C=C\[C@@H]1[C@H]2CCCN3CCC[C@@H](CN1S(=O)(=O)c1cc(Br)c(Br)s1)[C@@H]23 | 53.1 | 3.6 | 191 | 
NC(=O)c1ncn([C@@H]2O[C@H](CO)[C@@H](O)[C@H]2O)n1 [RIBAVIRIN] | 695 |  | 8200 | IC50 (Coxsackievirus [4]): 911 µM; IC50 (Coxsackievirus [5]): 1950 µM; IC50 (Coxsackievirus [6]): 1710 µM; IC50 (Coxsackievirus [7]): 2100 µM
O=C(O)CCC[C@@H]1[C@H]2CCCN3CCC[C@@H](CN1S(=O)(=O)c1ccc(C(F)(F)F)cc1)[C@@H]23 | 75.4 | 5.2 | 392 | 
N#Cc1ccccc1S(=O)(=O)N1C[C@@H]2CCCN3CCC[C@@H]([C@H]23)[C@H]1/C=C/CC(=O)O | 22.7 | 20.5 | 466 | 
O=C(O)C/C=C\[C@@H]1[C@H]2CCCN3CCC[C@@H](CN1S(=O)(=O)c1ccccc1[N+](=O)[O-])[C@@H]23 | 16.2 | 36.8 | 595 | 
COC(=O)CCC[C@@H]1[C@H]2CCCN3CCC[C@@H](CN1S(=O)(=O)c1ccccc1[N+](=O)[O-])[C@@H]23 | 23.9 | 16.7 | 399 | 
COC(=O)CCC[C@@H]1[C@H]2CCCN3CCC[C@@H](CN1S(=O)(=O)c1cccc([N+](=O)[O-])c1)[C@@H]23 | 3.51 | 19.7 | 68.9 | 
N#Cc1ccccc1S(=O)(=O)N1C[C@@H]2CCCN3CCC[C@@H]([C@H]23)[C@H]1/C=C\CC(=O)O | 27.6 | 15.6 | 430 | 
COC(=O)C/C=C\[C@@H]1[C@H]2CCCN3CCC[C@@H](CN1S(=O)(=O)c1ccccc1C#N)[C@@H]23 | 4.21 | 68.7 | 289 | 
COC(=O)C/C=C/[C@@H]1[C@H]2CCCN3CCC[C@@H](CN1S(=O)(=O)c1ccccc1C(F)(F)F)[C@@H]23 | 11.9 | 3.2 | 38.1 | 
COC(=O)C/C=C\[C@@H]1[C@H]2CCCN3CCC[C@@H](CN1S(=O)(=O)c1ccc(C#N)cc1)[C@@H]23 | 8.04 | 36.3 | 292 | 
COC(=O)C/C=C\[C@@H]1[C@H]2CCCN3CCC[C@@H](CN1S(=O)(=O)c1cccc([N+](=O)[O-])c1)[C@@H]23 | 9.24 | 12.1 | 112 | 
COC(=O)C/C=C\[C@@H]1[C@H]2CCCN3CCC[C@@H](CN1S(=O)(=O)c1cc(Br)c(Br)s1)[C@@H]23 | 1.19 | 17.7 | 21.1 | 
N#Cc1cccc(S(=O)(=O)N2C[C@@H]3CCCN4CCC[C@@H]([C@H]34)[C@H]2CCCC(=O)O)c1 | 82.3 | 5.2 | 428 | 
COC(=O)CCC[C@@H]1[C@H]2CCCN3CCC[C@@H](CN1S(=O)(=O)c1ccc(C(F)(F)F)cc1)[C@@H]23 | 2.54 | 28.9 | 73.4 | 
O=C(O)/C=C/C[C@@H]1[C@H]2CCCN3CCC[C@@H](CN1S(=O)(=O)c1ccccc1C(F)(F)F)[C@@H]23 | 27.2 | 15.6 | 424 | 
N#Cc1ccc(S(=O)(=O)N2C[C@@H]3CCCN4CCC[C@@H]([C@H]34)[C@H]2/C=C\CC(=O)O)cc1 | 52.4 | 14.2 | 745 | 

Structure (SMILES) | IC50 (Coxsackievirus [1]) [µM] | selectivity ratio [2] | CC50 at 24 h [3] [µM] | other results
O=S(=O)(c1ccc(C(F)(F)F)cc1)N1C[C@@H]2CCCN3CCC[C@@H]([C@H]23)[C@H]1CCCCO | 6.55 | 35.5 | 233 | 
O=[N+]([O-])c1ccc(S(=O)(=O)N2C[C@@H]3CCCN4CCC[C@@H]([C@H]34)[C@H]2/C=C\CCO)cc1 | 17 | 15.6 | 265 | 
O=C(O)C/C=C\[C@@H]1[C@H]2CCCN3CCC[C@@H](CN1S(=O)(=O)c1ccc(C(F)(F)F)cc1)[C@@H]23 | 18.6 | 14.7 | 272 | 
N#Cc1ccc(S(=O)(=O)N2C[C@@H]3CCCN4CCC[C@@H]([C@H]34)[C@H]2C/C=C/C(=O)O)cc1 | 29.9 | > 15.7 | > 466 | 
O=C(O)CCC[C@@H]1[C@H]2CCCN3CCC[C@@H](CN1S(=O)(=O)c1ccccc1[N+](=O)[O-])[C@@H]23 | 78.9 | 5.2 | 410 | 
O=C(O)C/C=C/[C@@H]1[C@H]2CCCN3CCC[C@@H](CN1S(=O)(=O)c1ccccc1C(F)(F)F)[C@@H]23 | 11.1 | 35.4 | 393 | 
COC(=O)C/C=C/[C@@H]1[C@H]2CCCN3CCC[C@@H](CN1S(=O)(=O)c1cccc(C#N)c1)[C@@H]23 | 7.3 | 9.9 | 72.4 | 
O=S(=O)(c1ccc(C(F)(F)F)cc1)N1C[C@@H]2CCCN3CCC[C@@H]([C@H]23)[C@H]1/C=C\CCO | 4.17 | 22.4 | 93.5 | 
COC(=O)C/C=C\[C@@H]1[C@H]2CCCN3CCC[C@@H](CN1S(=O)(=O)c1cccc(C(F)(F)F)c1)[C@@H]23 | 2.24 | 88.3 | 198 | 
COC(=O)C/C=C/[C@@H]1[C@H]2CCCN3CCC[C@@H](CN1S(=O)(=O)c1ccccc1C#N)[C@@H]23 | 8.92 | 9 | 80.3 | 
N#Cc1cccc(S(=O)(=O)N2C[C@@H]3CCCN4CCC[C@@H]([C@H]34)[C@H]2CCCCO)c1 | 11.3 | 13 | 147 | 
O=C(O)C/C=C/[C@@H]1[C@H]2CCCN3CCC[C@@H](CN1S(=O)(=O)c1ccc(C(F)(F)F)cc1)[C@@H]23 | 33.7 | 43.6 | 1470 | 
N#Cc1ccccc1S(=O)(=O)N1C[C@@H]2CCCN3CCC[C@@H]([C@H]23)[C@H]1C/C=C/C(=O)O | > 155 |  | 466 | 
COC(=O)C/C=C\[C@@H]1[C@H]2CCCN3CCC[C@@H](CN1S(=O)(=O)c1ccc([N+](=O)[O-])cc1)[C@@H]23 | 7.02 | 26.4 | 186 | 
N#Cc1cccc(S(=O)(=O)N2C[C@@H]3CCCN4CCC[C@@H]([C@H]34)[C@H]2/C=C\CC(=O)O)c1 | 17.4 | 42.7 | 745 | 
O=C(O)C/C=C\[C@@H]1[C@H]2CCCN3CCC[C@@H](CN1S(=O)(=O)c1cccc([N+](=O)[O-])c1)[C@@H]23 | 63.6 | 7 | 445 | 
N#Cc1cccc(S(=O)(=O)N2C[C@@H]3CCCN4CCC[C@@H]([C@H]34)[C@H]2/C=C/CC(=O)O)c1 | 13.1 | 35.5 | 466 | 
COC(=O)CCC[C@@H]1[C@H]2CCCN3CCC[C@@H](CN1S(=O)(=O)c1cccc(C#N)c1)[C@@H]23 | 11.7 | 24.6 | 288 | 
COC(=O)C/C=C\[C@@H]1[C@H]2CCCN3CCC[C@@H](CN1S(=O)(=O)c1ccccc1[N+](=O)[O-])[C@@H]23 | 5.23 | 92.1 | 481 | 
O=S(=O)(c1cccc(C(F)(F)F)c1)N1C[C@@H]2CCCN3CCC[C@@H]([C@H]23)[C@H]1/C=C\CCO | 15 | 6.2 | 93.5 | 
COC(=O)CCC[C@@H]1[C@H]2CCCN3CCC[C@@H](CN1S(=O)(=O)c1cccc(C(F)(F)F)c1)[C@@H]23 | 1.98 | 92.4 | 193 | selectivity ratio [8]: 16.7; IC50 (Coxsackievirus [5]): 1.28 µM; selectivity ratio [9]: 139; IC50 (Coxsackievirus [6]): 0.44 µM; IC50 (Coxsackievirus [7]): 7.61 µM; selectivity ratio [10]: 144
